High-throughput results from PubChem.
Only some compounds are listed: those with a hit (about 3.1% of all), similar ones and a draw of the others.
KCNK3 block: human KCNK3 channel inhibition, primary screen; CHO-KCNK3 thallium flux, FluxOR fluorescence; hits give low values; B-score at 10 µM; 0.84% of 340,000 active;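 active = B-score under library mean minus 4 SD, starting fluorescence ratio at most library mean plus 5 SD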;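 also: more negative B-score means stronger inhibition of thallium flux through KCNK3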
KCNK9 inh: blocks the human KCNK9 two-pore domain potassium channel; HEK293 KCNK9, FluxOR thallium flux fluorescence; hits give low values; 1.2% of 310,000 active; B-score at 10 µM;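 active = ratio B-score over 3 SD below the library mean, with starting fluorescence within 5 SD of its mean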;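 also: negative B-score means less thallium flux so channel inhibition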
KCNQ1 act: potentiators or activators of human KCNQ1 potassium channel | AID 2648 | B-score at 10 µM | P51787 | CHO-K1 KCNQ1, thallium flux FluxOR fluorescence; hits give high values | 0.35% of 310,000 active;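 active = fluorescence ratio B-score, a plate-corrected score, at least three library SD, with initial intensity B-score within 5 SD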
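Assay system: CHO-K1 cells stably expressing KCNQ1. Medium: assay buffer for compound exposure, DMSO matched across wells. Timing: 37 °C overnight plating, 90-min dark dye load, 20-min compound pretreatment. Signal: kinetic FluxOR fluorescence, 10 s baseline plus 110 s post-stimulus.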
hERG rescue: shields human hERG channel from block by proarrhythmic agents; CHO-hERG, FluxOR thallium flux, dofetilide IC70 present; Q12809; 0.51% of 310,000 active; activation (rescue from dofetilide block), less the hit threshold, % at 10 µM;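 active = activation above the mean of controls blocked by dofetilide plus 5 SD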;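 also: thallium influx through hERG after potassium depolarization seen as dye fluorescence rise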
KCNQ1 block: inhibitors of human KCNQ1 potassium channel; P51787; CHO-K1 KCNQ1, FluxOR thallium flux fluorescence; hits give high values; B-score at 10 µM; 1.3% of 310,000 active; AID 2642;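 active = compounds whose thallium flux B-score, printed positive for inhibition, exceeds three library SD while starting fluorescence stays within three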;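 also: channel opened by potassium depolarization with thallium stimulus after 20 min compound exposure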
KCNK9 inh conf: confirmation of human KCNK9 potassium channel inhibitors. shares compounds with KCNK9 inh. HEK293 KCNK9 cells, FluxOR thallium flux fluorescence. inhibition, % at 10 µM. 43% of 4,900 active. AID 492992;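 active = thallium signal inhibited by more than 5 SD of the compound-free buffer control wells, on both duplicate plates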;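 also: 0% = assay buffer control wells without compound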
Kir21 sel: mouse Kir2.1 off-target activity of KCNK9 modulators; shares compounds with KCNK9 inh; Kir2.1 cells, FluxOR thallium flux fluorescence; inhibition, % at 10 µM; 4% of 4,900 active;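 active = thallium signal drop more than 5 SD beyond the mean of the no-compound control wells, seen in both duplicate plates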;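 also: signal is fluorescence rise after thallium addition divided by baseline fluorescence; plate controls were assay buffer only for no effect and full block by chlorpromazine control for full effect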
Target sequence (P35561 whole entry, looked up): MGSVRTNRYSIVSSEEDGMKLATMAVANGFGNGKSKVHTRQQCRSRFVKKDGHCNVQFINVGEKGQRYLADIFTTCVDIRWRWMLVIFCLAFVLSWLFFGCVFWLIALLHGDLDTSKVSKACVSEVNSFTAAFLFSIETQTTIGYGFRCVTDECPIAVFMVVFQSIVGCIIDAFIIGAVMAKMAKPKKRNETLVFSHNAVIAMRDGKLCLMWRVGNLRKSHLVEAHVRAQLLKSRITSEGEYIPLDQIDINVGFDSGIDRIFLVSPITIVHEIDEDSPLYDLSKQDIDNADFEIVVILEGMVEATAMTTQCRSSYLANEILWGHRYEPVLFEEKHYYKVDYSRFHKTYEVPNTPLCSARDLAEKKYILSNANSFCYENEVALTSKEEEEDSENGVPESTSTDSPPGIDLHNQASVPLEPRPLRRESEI
KCNK9 uninduced: second counter-screen for KCNK9 modulators: effect in non-induced cells; shares compounds with KCNK9 inh; non-induced KCNK9-HEK293, FluxOR thallium flux; inhibition, % at 10 µM; 40% of 4,900 active; AID 492997;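 active = thallium signal drop beyond 5 SD of the untreated control mean, on both duplicate plates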;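 also: plate controls were buffer only IC0 wells for no effect and SID17386958 at its maximal inhibitory level for full effect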
KCNK3 confirm: human KCNK3 channel inhibition, confirmation assay | shares compounds with KCNK3 block | CHO-KCNK3 thallium flux, FluxOR fluorescence; 0% buffer, 100% carvedilol maximal block | ratio percent of control, % at 10 µM | 99% of 2,400 active;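 active = ratio percent of control, averaged over triplicates, above buffer control mean plus 5 SD, cut at about 64% in these data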;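 also: ratio is the fluorescence rise from min to max over baseline after thallium stimulus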
KCNK3 noninduced: activity in cells without induced KCNK3 expression; shares compounds with KCNK3 block; non-induced KCNK3 parental cells, FluxOR thallium flux; hits give low values; thallium flux ratio (lower = more inhibition) at 10 µM; 40% of 2,400 active; AID 651747;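 active = thallium flux ratio, averaged over three wells, more than 5 SD below the buffer control mean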;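 also: host cells are CHO cells without KCNK3 induction; ratio is peak minus trough fluorescence over baseline then normalized to buffer controls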
* hit, by the source's call; i = inactive; nt = not tested or not shown.

SMILES	KCNK3 block	KCNK9 inh	KCNQ1 act	hERG rescue	KCNQ1 block	KCNK9 inh conf	Kir21 sel	KCNK9 uninduced	KCNK3 confirm	KCNK3 noninduced
COc1ccc(C(=O)OC(C(=O)c2ccccc2)c2ccccc2)cc1 (stereo not drawn)	-9.6*	-19*	i	-4	i	77%*	i	46%*	115*	i
COc1ccccc1/C=C/CN1CCN(c2ccccc2)CC1	i	i	i	-6	i	i	i	i	nt	nt
C[C@H]1CCC(=O)N([C@H](COc2ccccc2)Cc2ccccc2)CC1	i	i	i	-15	i	nt	nt	nt	nt	nt
CN1CCc2c(sc3nc(SCC(=O)N4CCOCC4)n(-c4ccc(Cl)cc4)c(=O)c23)C1	i	i	i	-10	i	nt	nt	nt	nt	nt
COc1ccc(OC)c(CCNC(=O)c2cccc(NC(=O)C3=C(C)OCCS3)c2)c1	-11*	-8.2*	i	-22	i	38%*	i	i	97*	i
O=C(Nc1cccc(-c2cn3cccnc3n2)c1)c1ccc(Br)o1	-9.6*	-8.7*	i	-13	i	40%*	i	i	95*	i
O=C(N/N=C/c1cccnc1)c1cc2c(ccc3ccccc32)o1	i	i	i	-6	i	nt	nt	nt	nt	nt
COc1ccc(CN(C(=O)/C=C/c2ccccc2Cl)C2CCS(=O)(=O)C2)cc1 (stereo not drawn)	-11*	-14*	i	-8	i	49%*	i	32%*	103*	0.15*
CSc1cccc(NC(N)=O)c1	i	i	i	-10	i	nt	nt	nt	nt	nt
Cc1nnc(SCC(=O)Nc2ccccc2NC(=O)CSc2nnc(C)s2)s1	i	i	i	-13	i	nt	nt	nt	nt	nt
CCOc1ccccc1C(=O)Nc1cccc(-c2nnc(-c3ccccc3)o2)c1	-9.5*	-16*	i	-14	i	45%*	i	28%*	107*	i
CSc1cccc(NC(=O)c2cccc3cccnc23)c1	-9.7*	-9.6*	i	-4	i	28%*	i	32%*	88*	i
O=C(NCCOc1ccccc1)C1=CC=CN2CCS(=O)(=O)N=C12	i	nt	nt	nt	nt	nt	nt	nt	nt	nt
Oc1ccc(Br)cc1/C=N/n1c(-c2ccccc2)n[nH]c1=S	i	i	i	-12	i	nt	nt	nt	nt	nt
CCOc1ccc(-c2cc(C(=O)N3CCN(c4ccccn4)CC3)c3ccccc3n2)cc1	i	i	i	-8	i	nt	nt	nt	nt	nt
Cc1ccc(NC(=O)CN2C(=O)N/C(=C/c3cc(C)n(-c4ccc(C(=O)O)cc4)c3C)C2=O)cc1	i	nt	nt	nt	nt	nt	nt	nt	nt	nt
CC(=O)OCC(=O)C1(O)CCC2C3CCC4C(OC(C)=O)C(=O)CCC4(C)C3C(=O)CC21C (stereo not drawn)	i	nt	nt	nt	nt	nt	nt	nt	nt	nt
COC(=O)c1ccccc1NC(=O)c1cccc(NC(=O)CSCc2ccccc2)c1C	i	i	i	-6	i	nt	nt	nt	nt	nt
O=C(OCC(=O)N(CCc1ccccc1)Cc1ccccc1)c1ccccc1O	-12*	-18*	i	-12	8*	74%*	i	39%*	118*	i
CCOCC(=O)Nc1cc(C(F)(F)F)ccc1Oc1cccc(Br)c1	i	-12*	i	-4	i	74%*	i	54%*	99*	i
COc1ccccc1C1=NC(c2ccc(F)cc2)N=C1C (stereo not drawn)	i	i	i	-10	i	i	i	i	nt	nt
Cn1ccnc1SCC(=O)Nc1cccc(S(=O)(=O)N2CCCCCC2)c1	i	i	i	-4	i	nt	nt	nt	nt	nt
Cc1ccc(C(=O)N(CCc2ccccc2)Cc2ccccc2)cc1S(=O)(=O)N1CCCCC1	-9.1*	-13*	i	-13	i	76%*	i	30%*	103*	i
CCCCCCN=C1CC(C)(C)CC(=O)/C1=C(/O)CCC	-10*	-18*	i	-12	i	66%*	i	40%*	94*	i
OCCNc1nc(Nc2ccccc2)nc2ccccc12	i	i	i	-11	i	nt	nt	nt	nt	nt
SMILES	KCNK3 block	KCNK9 inh	KCNQ1 act	hERG rescue	KCNQ1 block	KCNK9 inh conf	Kir21 sel	KCNK9 uninduced	KCNK3 confirm	KCNK3 noninduced
OC(CNc1nc(C(F)(F)F)nc2ccccc12)c1ccccc1 (stereo not drawn)	-13*	-12*	i	-10	i	61%*	i	i	118*	i
COC(=O)c1ccc(C(=O)OC)c(NC(=O)CCC(=O)O)c1	i	i	i	-10	i	nt	nt	nt	nt	nt
COc1cc2c(c(OC)c1OC)C(=O)C(=Cc1ccccc1)O2	i	nt	nt	nt	nt	nt	nt	nt	nt	nt
CC1=C(C(=O)Nc2ccccc2)C(c2ccco2)NC(=S)N1 (stereo not drawn)	i	i	i	-6	i	nt	nt	nt	nt	nt
O=C(Cn1c(=O)oc2ccccc21)Nc1ccc(Br)cc1	i	i	i	-1	i	nt	nt	nt	nt	nt
Cc1onc(-c2ccc(Cl)cc2)c1-c1ccnc(SCC(=O)Nc2ccc(C(C)C)cc2)n1	-11*	-9.6*	i	-5	i	40%*	i	29%*	115*	i
Cc1ccc(C)c(-c2csc(N/N=C/c3ccco3)n2)c1	-11*	-8.9*	i	-7	i	38%*	i	27%*	115*	0.16*
Cc1ccc(C(C)C)c(OCCN2CCc3ccccc3C2)c1	-9.7*	i	i	0	i	i	i	i	127*	i
Cc1cc(C)c2nc(-c3cccc(Cl)c3)c(C)c(C(=O)N3CCOCC3)c2c1	-9.5*	-7.4*	i	-13	i	nt	nt	nt	122*	0.15*
CCNc1nc(=S)nc(NCc2ccccc2)[nH]1	nt	i	i	-14	i	nt	nt	nt	nt	nt
CC(=O)NCCC(=O)Nc1nc2ccc(Oc3ccccc3)cc2s1	i	i	i	-6	i	nt	nt	nt	nt	nt
